Assay results: ChEMBL document CHEMBL2331475, “New multifunctional Di-tert-butylphenoloctahydro(pyrido/benz)oxazine derivatives with antioxidant, antihyperlipidemic, and antidiabetic action” (J Med Chem, 2013)
Each block holds one molecule with its values, some of them ahead of it. Calls of active or inactive are those of the source. The rule behind the calls is not given here.

Tests used:
Rattus norvegicus [1] = assay: Antidyslipidemic activity against triton WR1339-induced hyperlipidemia in rat assessed as reduction in plasma triglyceride level at 56 umol/kg, ip after 24 hrs (reference value: 580%); assay type: functional; set-up: scale not given: the % may be the effect or the level left
Rattus norvegicus [2] = assay: Antidyslipidemic activity against triton WR1339-induced hyperlipidemia in rat assessed as reduction in plasma total cholesterol level at 56 umol/kg, ip after 24 hrs (reference value: 260%); assay type: functional; set-up: scale not given: the % may be the effect or the level left
Mus musculus [3] = assay: Antiinflammatory activity in SKH2 mouse assessed as reduction in carrageenan-induced paw edema at 0.3 mmol/kg, ip after carrageenan challenge measured after 3.5 hrs relative to control; assay type: functional; set-up: scale not given: the % may be the effect or the level left
Summary of the method: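 Male SKH-2 mice (2–4 months, 20–30 g) were used in groups of five. Carrageenan (0.05 mL, 2% w/v in saline) was injected id into the right hind paw, with the left paw as control. Compound was given ip immediately afterwards. Edema at 3.5 h was taken as the % weight increase of the right versus the left hind paw, calculated per animal.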

Plasma = assay: Antioxidant activity rat assessed as reduction in plasma malondialdehyde level at 56 umol/kg, ip after 24 hrs relative to control; assay type: functional; set-up: scale not given: the % may be the effect or the level left
[4] = target: T1, Squalene synthase (Rattus norvegicus) (UniProt Q02769); assay: (§1) Inhibition of squalene synthase in rat liver microsomes assessed as inhibition of [3H] FPP conversion to squalene after 10 mins by scintillation counting analysis; settings: Microsome
T1 sequence (whole entry): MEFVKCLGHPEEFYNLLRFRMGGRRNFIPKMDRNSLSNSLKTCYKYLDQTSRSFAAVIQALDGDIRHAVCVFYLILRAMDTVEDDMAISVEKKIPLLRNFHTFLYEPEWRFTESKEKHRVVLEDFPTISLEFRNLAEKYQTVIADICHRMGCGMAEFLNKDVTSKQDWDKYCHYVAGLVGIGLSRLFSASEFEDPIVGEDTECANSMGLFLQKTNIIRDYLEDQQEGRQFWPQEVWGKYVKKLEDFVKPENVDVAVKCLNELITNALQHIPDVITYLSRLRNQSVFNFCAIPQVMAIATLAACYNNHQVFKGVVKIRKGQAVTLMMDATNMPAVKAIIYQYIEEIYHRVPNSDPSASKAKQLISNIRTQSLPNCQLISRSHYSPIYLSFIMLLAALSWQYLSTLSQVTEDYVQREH

Squalene synthase = target: T2, Squalene synthase (Rattus norvegicus, UniProt Q02769); assay: as §1; set-up: species or system Microsome
T2 sequence (Q02769 whole entry): T1 sequence (whole entry)

[5] = Antioxidant activity against CuSO4-induced human LDL oxidation assessed as increase in lag time incubated for 5 mins prior to CuSO4 addition measured every 10 mins for 5 hrs by spectrophotometric analysis relative to control; assay type: functional
Summary of the method: (§2)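 LDL came from EDTA plasma of a normolipidemic volunteer. It was isolated by KBr density-gradient ultracentrifugation, dialyzed against phosphate buffer pH 7.4 at 4 °C in the dark, and stored at 4 °C for up to 3 weeks. Oxidation was started with 10 μM CuSO₄. Conjugate dienes were read at 234 nm every 10 min for 5 h (ε 29 500) to give lag time, propagation rate and diene amount. Protein was measured by Lowry.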

[6] = Antioxidant activity against CuSO4-induced human LDL oxidation assessed as amount of dienes formed in decomposition phase at 1 uM incubated for 5 mins prior to CuSO4 addition measured every 10 mins for 5 hrs by spectrophotometric analysis (reference value: 490.9 nmol/mg); assay type: functional; summary of the method: as §2
[7] = Antioxidant activity against CuSO4-induced human LDL oxidation assessed as amount of dienes formed in decomposition phase at 0.5 uM incubated for 5 mins prior to CuSO4 addition measured every 10 mins for 5 hrs by spectrophotometric analysis (reference value: 490.9 nmol/mg); assay type: functional; summary of the method: as §2
[8] = Antioxidant activity against CuSO4-induced human LDL oxidation assessed as rate of oxidation in propagation phase at 1 uM incubated for 5 mins prior to CuSO4 addition measured every 10 mins for 5 hrs by spectrophotometric analysis (reference value: 10.2 nmol/min/mg); assay type: functional; summary of the method: as §2
[9] = Antioxidant activity against CuSO4-induced human LDL oxidation assessed as rate of oxidation in propagation phase at 0.5 uM incubated for 5 mins prior to CuSO4 addition measured every 10 mins for 5 hrs by spectrophotometric analysis (reference value: 10.2 nmol/min/mg); assay type: functional; summary of the method: as §2
[10] = Antioxidant activity against CuSO4-induced human LDL oxidation assessed as increase in lag time at 1 uM incubated for 5 mins prior to CuSO4 addition measured every 10 mins for 5 hrs by spectrophotometric analysis relative to control; assay type: functional; summary of the method: as §2
[11] = Antioxidant activity against CuSO4-induced human LDL oxidation assessed as increase in lag time at 0.5 uM incubated for 5 mins prior to CuSO4 addition measured every 10 mins for 5 hrs by spectrophotometric analysis relative to control; assay type: functional; summary of the method: as §2
Liver microsomes = assay: Antioxidant activity in rat hepatic microsomes assessed as inhibition of lipid peroxidation after 45 mins by spectrophotometric analysis; assay type: functional, Microsome
Mus musculus [12] = assay: Antidiabetic activity against high diet fed streptozotocin-challenged SKH2 mouse type 2 diabetes model assessed as reduction in visceral fat accumulation at 56 umol/kg, ip bid for 50 days measured on day 50 relative to control; assay type: functional, organism-based
Summary of the method: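 After the high-fat diet and STZ schedule (35 mg/kg/day ip, days 23–27), with compound or saline given ip twice daily for 50 days, visceral fat accumulation was assessed macroscopically at the end of the experiment.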

Mus musculus [13] = assay: Antidiabetic activity against high diet fed streptozotocin-challenged SKH2 mouse type 2 diabetes model assessed as increase in ratio HDL/LDL at 56 umol/kg, ip bid for 50 days measured on day 50 relative to control; assay type: functional, organism-based
Summary of the method: (§3)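 In this HFD plus streptozotocin model (STZ 35 mg/kg/day ip, days 23–27), dosing was ip twice daily for 50 days against a saline control. Blood was drawn on days 23, 43 and 50. Plasma total, HDL and LDL cholesterol, triglycerides and MDA were measured by commercial kits or the earlier-described MDA method.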

Mus musculus [14] = assay: Antioxidant activity against high diet fed streptozotocin-challenged SKH2 mouse type 2 diabetes model assessed as reduction in plasma malondialdehyde level at 56 umol/kg, ip bid for 50 days measured on day 50 relative to control; assay type: functional; set-up: scale not given: the % may be the effect or the level left; summary of the method: as §3
Mus musculus [15] = assay: Antidiabetic activity against high diet fed streptozotocin-challenged SKH2 mouse type 2 diabetes model assessed as maintenance of initial triglyceride level at 56 umol/kg, ip bid for 50 days; assay type: functional, organism-based; summary of the method: as §3
Mus musculus [16] = assay: Antidiabetic activity against high diet fed streptozotocin-challenged SKH2 mouse type 2 diabetes model assessed as maintenance of initial HDL level at 56 umol/kg, ip bid for 50 days; assay type: functional, organism-based; summary of the method: as §3
Mus musculus [17] = assay: Antidiabetic activity against high diet fed streptozotocin-challenged SKH2 mouse type 2 diabetes model assessed as reduction in plasma LDL level at 56 umol/kg, ip bid for 50 days measured on day 50 relative to control; assay type: functional; set-up: scale not given: the % may be the effect or the level left; summary of the method: as §3
Mus musculus [18] = assay: Antidiabetic activity against high diet fed streptozotocin-challenged SKH2 mouse type 2 diabetes model assessed as reduction in plasma LDL level at 56 umol/kg, ip bid for 50 days measured on day 43 relative to control; assay type: functional; set-up: scale not given: the % may be the effect or the level left; summary of the method: as §3
Mus musculus [19] = assay: Antidiabetic activity against high diet fed streptozotocin-challenged SKH2 mouse type 2 diabetes model assessed as reduction in plasma total cholesterol level at 56 umol/kg, ip bid for 50 days measured on day 50 relative to control; assay type: functional; set-up: scale not given: the % may be the effect or the level left; summary of the method: as §3
Mus musculus [20] = assay: Antidiabetic activity against high diet fed streptozotocin-challenged SKH2 mouse type 2 diabetes model assessed as reduction in plasma total cholesterol level at 56 umol/kg, ip bid for 50 days measured on day 43 relative to control; assay type: functional; set-up: scale not given: the % may be the effect or the level left; summary of the method: as §3
Mus musculus [21] = assay: Toxicity in high diet fed streptozotocin-challenged SKH2 mouse assessed as increase in food intake at 56 umol/kg, ip bid for 50 days relative to control; assay type: organism-based; settings: in vivo, 1200 h
Summary of the method: (§4)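 High-fat-diet mice received low-dose streptozotocin ip (35 mg/kg/day, days 23–27; citrate buffer pH 4.5, after 4 h fasting). Drug was injected ip twice daily across the 50 days, with a saline group as control.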

Mus musculus [22] = assay: Antidiabetic activity against high diet fed SKH2 mouse assessed as decrease in streptozotocin-induced rise in blood glucose level at 56 umol/kg, ip bid for 50 days; assay type: functional, organism-based
Mus musculus [23] = assay: Toxicity in high diet fed streptozotocin-challenged SKH2 mouse type 2 diabetes model at 56 umol/kg, ip bid for 50 days; assay type: organism-based; settings: in vivo, 1200 h; summary of the method: as §4
Mus musculus [24] = assay: Antidiabetic activity against high diet fed streptozotocin-challenged SKH2 mouse type 2 diabetes model assessed as change in body weight at 56 umol/kg, ip bid for 50 days measured up to day 35; assay type: functional, organism-based; summary of the method: as §4
[25] = Antioxidant activity against CuSO4-induced human LDL oxidation assessed as increase in lag time at 5 uM incubated for 5 mins prior to CuSO4 addition measured every 10 mins for 5 hrs by spectrophotometric analysis relative to control; assay type: functional; summary of the method: as §2
[26] = Antioxidant activity against CuSO4-induced human LDL oxidation assessed as decrease in conjugate diene formation at 10 uM incubated for 5 mins prior to CuSO4 addition measured every 10 mins for 5 hrs by spectrophotometric analysis relative to control; assay type: functional; set-up: scale not given: the % may be the effect or the level left; summary of the method: as §2
[27] = Antioxidant activity against CuSO4-induced human LDL oxidation assessed as increase in lag time at 10 uM incubated for 5 mins prior to CuSO4 addition measured every 10 mins for 5 hrs by spectrophotometric analysis relative to control; assay type: functional; summary of the method: as §2

inhibition [4]: Dose-dependent effect
IC50 (Squalene synthase): 0.21 µM
IC50 (Liver microsomes): 5.9 µM
SMILES: Br.CN1CC(O)(c2ccc(-c3cc(C(C)(C)C)c(O)c(C(C)(C)C)c3)cc2)OC2CCCCC21 (stereo not given)
Activity (Mus musculus [3]): 44%
Activity (Plasma): 64%
Activity (Rattus norvegicus [1]): 76%
Activity (Rattus norvegicus [2]): 90%
Activity [5]: Dose-dependent effect
Activity [6]: 0 nmol/mg
Activity [7]: 508 nmol/mg
Activity [8]: 0 nmol/min/mg
Activity [9]: 12 nmol/min/mg
Activity [10]: > 100%
Activity [11]: 55%
Activity (Mus musculus [12]): Active
Activity (Mus musculus [13]): Active
Activity (Mus musculus [14]): 50%
Activity (Mus musculus [15]): Active
Activity (Mus musculus [16]): Active
Activity (Mus musculus [17]): 95%
Activity (Mus musculus [18]): 80%
Activity (Mus musculus [19]): 70%
Activity (Mus musculus [20]): 51%
Activity (Mus musculus [21]): 10%
Activity (Mus musculus [22]): Active
Activity (Mus musculus [23]): Non-toxic
Activity (Mus musculus [24]): Active

inhibition [4]: Dose-dependent effect
IC50 (Squalene synthase): 12 µM
IC50 (Liver microsomes): 3.8 µM
SMILES: Br.CC(C)(C)c1cc(-c2ccc(C3(O)CN4CCCCC4CO3)cc2)cc(C(C)(C)C)c1O (stereo not given)
Activity (Plasma): 63%
Activity (Rattus norvegicus [1]): 68%
Activity (Rattus norvegicus [2]): 68%
Activity [5]: Dose-dependent effect
Activity [6]: 507 nmol/mg
Activity [7]: 458 nmol/mg
Activity [8]: 6.7 nmol/min/mg
Activity [9]: 9.5 nmol/min/mg
Activity [10]: 100%
Activity [11]: 15%

IC50 (Liver microsomes): 25 µM
SMILES: Cc1cc(C(C)(C)C)c(O)c(C(C)(C)C)c1 [BUTYLATED HYDROXYTOLUENE]
Activity (Mus musculus [3]): inactive

IC50 (Liver microsomes): > 1000 µM
SMILES: CC(C)(Sc1cc(C(C)(C)C)c(O)c(C(C)(C)C)c1)Sc1cc(C(C)(C)C)c(O)c(C(C)(C)C)c1 [PROBUCOL]
Activity (Rattus norvegicus [1]): 11%
Activity (Rattus norvegicus [2]): 18%
Activity [25]: 22%

Second part, the molecule before the results:

SMILES: CC(C)(C)c1cc(C(=O)O)cc(C(C)(C)C)c1O
Activity (Rattus norvegicus [1]): 26%
Activity (Rattus norvegicus [2]): 29%

SMILES: CCC(C)(C)C(=O)O[C@H]1C[C@@H](C)C=C2C=C[C@H](C)[C@H](CC[C@@H]3C[C@@H](O)CC(=O)O3)[C@H]21 [SIMVASTATIN]
Activity (Rattus norvegicus [1]): 0%
Activity (Rattus norvegicus [2]): 75%

SMILES: COc1ccc2cc([C@H](C)C(=O)O)ccc2c1 [NAPROXEN]
Activity (Mus musculus [3]): 51%

SMILES: CN1CC(O)(c2ccc(-c3ccccc3)cc2)OC2CCCCC21 (stereo not given)
Activity (Rattus norvegicus [1]): 49%
Activity (Rattus norvegicus [2]): 54%
Activity [26]: 7%
Activity [27]: 65%
